{"source": "ChEMBL document CHEMBL5653631", "about": "“A Potent and Selective ULK1 Inhibitor Suppresses Autophagy and Sensitizes Cancer Cells to Nutrient Stress” (iScience, 2018)", "key": {"[1]": {"biological_target": "T1, Activin receptor type-1 (Homo sapiens) (UniProt Q04771)", "T1 sequence (whole entry)": "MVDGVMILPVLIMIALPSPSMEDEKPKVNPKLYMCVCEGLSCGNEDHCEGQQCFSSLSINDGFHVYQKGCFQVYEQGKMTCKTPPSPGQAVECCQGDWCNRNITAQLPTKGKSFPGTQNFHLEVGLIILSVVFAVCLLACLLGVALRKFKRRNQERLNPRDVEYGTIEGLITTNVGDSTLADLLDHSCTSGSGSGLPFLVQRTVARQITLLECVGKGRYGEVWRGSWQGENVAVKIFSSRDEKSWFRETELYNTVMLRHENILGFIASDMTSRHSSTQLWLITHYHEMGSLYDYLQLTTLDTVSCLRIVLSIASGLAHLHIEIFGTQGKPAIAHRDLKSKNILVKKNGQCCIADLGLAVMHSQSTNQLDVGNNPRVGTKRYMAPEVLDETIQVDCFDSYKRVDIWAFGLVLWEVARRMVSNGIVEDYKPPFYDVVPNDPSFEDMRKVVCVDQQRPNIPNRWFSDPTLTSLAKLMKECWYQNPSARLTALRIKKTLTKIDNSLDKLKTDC", "assay": "Inhibition of human recombinant ALK2 at 40 nM in presence of ATP by radiometric assay relative to control", "outline": "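Panel of 327 recombinant human kinases, each assayed in vitro by radiometric activity assay in duplicate at a single inhibitor concentration per compound, chosen with reference to its ULK1 inhibition. Activity remaining was expressed as percent of vehicle control, and percent inhibition was calculated as 100 minus percent activity remaining.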"}, "[2]": {"biological_target": "Tyrosine-protein kinase SYK (Homo sapiens) (UniProt P43405)", "assay": "Inhibition of human recombinant SYK at 40 nM in presence of ATP by radiometric assay relative to control"}, "[3]": {"biological_target": "Tyrosine-protein kinase Blk (Homo sapiens) (UniProt P51451)", "sequence (P51451 2-505 limits assumed)": "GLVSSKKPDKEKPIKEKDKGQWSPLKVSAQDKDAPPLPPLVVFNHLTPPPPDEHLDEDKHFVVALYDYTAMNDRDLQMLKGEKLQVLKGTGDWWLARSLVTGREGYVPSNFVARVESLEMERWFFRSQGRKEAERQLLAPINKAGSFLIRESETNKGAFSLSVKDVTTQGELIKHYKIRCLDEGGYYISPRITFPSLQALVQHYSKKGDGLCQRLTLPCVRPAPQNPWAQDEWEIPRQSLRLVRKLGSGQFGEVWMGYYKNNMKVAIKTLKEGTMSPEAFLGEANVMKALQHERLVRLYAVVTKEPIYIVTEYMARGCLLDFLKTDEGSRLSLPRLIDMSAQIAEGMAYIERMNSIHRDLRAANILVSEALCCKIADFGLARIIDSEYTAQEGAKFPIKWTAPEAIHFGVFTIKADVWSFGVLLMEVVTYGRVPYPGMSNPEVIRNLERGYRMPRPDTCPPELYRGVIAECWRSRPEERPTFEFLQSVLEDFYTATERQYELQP", "assay": "Inhibition of human recombinant BLK at 40 nM in presence of ATP by radiometric assay relative to control", "outline": "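Part of a radiometric in vitro activity panel of 327 recombinant human kinases. Each kinase was tested in duplicate at one inhibitor concentration. Activity remaining was expressed as a percentage of the vehicle control, and percent inhibition was taken as 100 minus that value.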"}, "[4]": {"biological_target": "T2, Serine/threonine-protein kinase STK11 (Homo sapiens) (UniProt Q15831)", "T2 sequence (whole entry)": "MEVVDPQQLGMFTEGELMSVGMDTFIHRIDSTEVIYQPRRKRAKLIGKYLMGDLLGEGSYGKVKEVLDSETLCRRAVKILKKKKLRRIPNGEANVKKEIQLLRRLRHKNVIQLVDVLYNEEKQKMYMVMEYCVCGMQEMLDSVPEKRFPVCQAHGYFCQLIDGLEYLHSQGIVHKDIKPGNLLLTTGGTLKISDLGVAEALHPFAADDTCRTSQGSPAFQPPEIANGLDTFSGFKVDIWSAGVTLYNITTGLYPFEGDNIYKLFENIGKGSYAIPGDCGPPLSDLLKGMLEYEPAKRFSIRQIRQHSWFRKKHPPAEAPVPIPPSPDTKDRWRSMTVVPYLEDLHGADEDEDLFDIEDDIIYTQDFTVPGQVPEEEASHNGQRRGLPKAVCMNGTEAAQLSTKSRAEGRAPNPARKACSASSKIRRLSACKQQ", "assay": "Inhibition of human recombinant LKB1 at 40 nM related to control ULK1"}, "[5]": {"biological_target": "T3, Serine/threonine-protein kinase Sgk1 (Homo sapiens) (UniProt O00141)", "T3 sequence (whole entry)": "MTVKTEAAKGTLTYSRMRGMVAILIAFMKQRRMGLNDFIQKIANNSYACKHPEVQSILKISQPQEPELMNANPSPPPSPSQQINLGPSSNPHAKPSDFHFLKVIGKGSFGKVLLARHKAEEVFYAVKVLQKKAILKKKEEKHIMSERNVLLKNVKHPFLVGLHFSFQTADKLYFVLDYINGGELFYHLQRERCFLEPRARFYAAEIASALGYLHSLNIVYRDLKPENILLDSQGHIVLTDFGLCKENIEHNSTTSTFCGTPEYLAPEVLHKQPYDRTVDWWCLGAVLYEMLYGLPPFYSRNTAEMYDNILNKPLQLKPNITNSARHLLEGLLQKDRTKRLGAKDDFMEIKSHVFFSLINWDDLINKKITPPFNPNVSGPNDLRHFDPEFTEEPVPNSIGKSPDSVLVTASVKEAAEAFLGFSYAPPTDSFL", "assay": "Inhibition of human recombinant SGK1 at 15 nM in presence of ATP by radiometric assay relative to control"}, "[6]": {"biological_target": "T4, Serine/threonine-protein kinase tousled-like 1 (Homo sapiens) (UniProt Q9UKI8)", "T4 sequence (whole entry)": "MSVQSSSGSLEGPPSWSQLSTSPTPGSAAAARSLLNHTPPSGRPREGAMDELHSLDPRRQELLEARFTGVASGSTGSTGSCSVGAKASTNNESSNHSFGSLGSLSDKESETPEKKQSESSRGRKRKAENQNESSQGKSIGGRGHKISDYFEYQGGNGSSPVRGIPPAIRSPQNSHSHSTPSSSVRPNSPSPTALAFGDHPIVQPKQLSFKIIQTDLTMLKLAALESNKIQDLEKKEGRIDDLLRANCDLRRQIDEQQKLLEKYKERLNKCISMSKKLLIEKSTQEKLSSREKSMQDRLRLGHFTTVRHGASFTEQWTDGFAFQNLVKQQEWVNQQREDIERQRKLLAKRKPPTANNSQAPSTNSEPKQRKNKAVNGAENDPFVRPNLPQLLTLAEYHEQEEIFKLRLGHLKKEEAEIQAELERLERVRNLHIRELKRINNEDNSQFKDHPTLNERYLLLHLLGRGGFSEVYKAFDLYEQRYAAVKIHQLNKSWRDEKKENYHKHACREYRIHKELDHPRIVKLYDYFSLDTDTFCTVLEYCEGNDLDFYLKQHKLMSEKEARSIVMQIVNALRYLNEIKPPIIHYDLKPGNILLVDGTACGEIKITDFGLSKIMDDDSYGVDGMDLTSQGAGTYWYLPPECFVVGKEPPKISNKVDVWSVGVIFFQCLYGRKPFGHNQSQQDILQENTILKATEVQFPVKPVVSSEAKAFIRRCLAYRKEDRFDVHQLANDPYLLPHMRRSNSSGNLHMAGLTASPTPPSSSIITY", "assay": "Inhibition of human recombinant TLK1 at 15 nM in presence of ATP by radiometric assay relative to control"}, "[7]": {"biological_target": "Serine/threonine-protein kinase WNK2 (Homo sapiens) (UniProt Q9Y3S1)", "sequence (Q9Y3S1 whole entry)": "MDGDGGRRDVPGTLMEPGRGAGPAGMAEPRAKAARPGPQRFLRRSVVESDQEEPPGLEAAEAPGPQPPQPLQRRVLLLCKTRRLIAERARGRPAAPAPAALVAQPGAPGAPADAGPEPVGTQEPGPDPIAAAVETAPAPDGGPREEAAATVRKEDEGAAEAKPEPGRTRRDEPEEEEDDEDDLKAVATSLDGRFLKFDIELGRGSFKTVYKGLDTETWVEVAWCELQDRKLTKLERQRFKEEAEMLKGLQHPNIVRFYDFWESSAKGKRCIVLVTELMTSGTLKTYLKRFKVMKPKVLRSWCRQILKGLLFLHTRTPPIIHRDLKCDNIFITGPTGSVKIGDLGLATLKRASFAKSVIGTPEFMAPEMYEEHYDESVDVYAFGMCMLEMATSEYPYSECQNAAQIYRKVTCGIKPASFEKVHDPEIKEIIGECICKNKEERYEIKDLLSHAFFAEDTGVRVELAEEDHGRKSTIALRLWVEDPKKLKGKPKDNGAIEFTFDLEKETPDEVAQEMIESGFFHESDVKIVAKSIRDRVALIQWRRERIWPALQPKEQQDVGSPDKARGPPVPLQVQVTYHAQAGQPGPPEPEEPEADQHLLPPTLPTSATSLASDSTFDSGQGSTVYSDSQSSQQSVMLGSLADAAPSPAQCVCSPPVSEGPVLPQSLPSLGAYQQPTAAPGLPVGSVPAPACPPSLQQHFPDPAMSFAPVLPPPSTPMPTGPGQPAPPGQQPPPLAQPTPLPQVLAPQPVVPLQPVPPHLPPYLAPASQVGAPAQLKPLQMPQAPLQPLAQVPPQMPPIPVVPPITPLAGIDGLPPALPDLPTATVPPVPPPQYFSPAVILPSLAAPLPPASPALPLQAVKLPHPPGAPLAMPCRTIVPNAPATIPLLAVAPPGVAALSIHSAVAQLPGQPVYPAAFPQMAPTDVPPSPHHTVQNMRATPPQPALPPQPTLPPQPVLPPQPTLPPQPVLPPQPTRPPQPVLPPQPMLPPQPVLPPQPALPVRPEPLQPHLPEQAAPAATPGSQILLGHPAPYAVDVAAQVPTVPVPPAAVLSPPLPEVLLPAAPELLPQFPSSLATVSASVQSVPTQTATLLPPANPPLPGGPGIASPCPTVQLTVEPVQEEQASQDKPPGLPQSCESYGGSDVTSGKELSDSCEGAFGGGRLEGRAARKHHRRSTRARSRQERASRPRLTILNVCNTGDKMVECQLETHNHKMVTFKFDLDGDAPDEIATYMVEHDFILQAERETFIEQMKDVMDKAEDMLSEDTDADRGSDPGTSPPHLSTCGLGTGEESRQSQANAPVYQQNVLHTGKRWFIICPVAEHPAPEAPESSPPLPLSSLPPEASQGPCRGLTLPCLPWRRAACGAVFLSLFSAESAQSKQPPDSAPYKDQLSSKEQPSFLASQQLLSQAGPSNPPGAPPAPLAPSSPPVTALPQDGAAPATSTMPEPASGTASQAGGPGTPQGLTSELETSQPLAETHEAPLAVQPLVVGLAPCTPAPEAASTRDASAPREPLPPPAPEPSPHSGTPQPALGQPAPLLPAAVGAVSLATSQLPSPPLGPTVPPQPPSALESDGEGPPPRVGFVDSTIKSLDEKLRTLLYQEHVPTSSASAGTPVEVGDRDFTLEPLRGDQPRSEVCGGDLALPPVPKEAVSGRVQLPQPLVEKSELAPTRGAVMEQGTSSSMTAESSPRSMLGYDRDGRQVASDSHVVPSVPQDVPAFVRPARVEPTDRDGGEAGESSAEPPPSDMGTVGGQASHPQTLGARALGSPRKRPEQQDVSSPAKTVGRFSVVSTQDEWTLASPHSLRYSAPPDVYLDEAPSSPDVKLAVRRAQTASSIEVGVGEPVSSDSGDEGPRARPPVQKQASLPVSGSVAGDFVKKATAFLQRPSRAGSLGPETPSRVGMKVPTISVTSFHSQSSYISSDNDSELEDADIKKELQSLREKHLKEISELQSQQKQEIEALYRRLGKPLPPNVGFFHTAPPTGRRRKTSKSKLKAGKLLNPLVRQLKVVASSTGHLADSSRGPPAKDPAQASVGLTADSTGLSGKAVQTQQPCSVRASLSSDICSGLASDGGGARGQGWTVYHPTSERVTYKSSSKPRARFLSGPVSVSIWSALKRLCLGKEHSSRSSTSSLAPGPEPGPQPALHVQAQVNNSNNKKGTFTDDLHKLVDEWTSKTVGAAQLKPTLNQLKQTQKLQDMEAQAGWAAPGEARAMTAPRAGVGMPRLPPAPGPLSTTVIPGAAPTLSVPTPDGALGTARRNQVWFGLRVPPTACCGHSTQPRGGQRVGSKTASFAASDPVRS", "assay": "Inhibition of human recombinant Wnk2 at 15 nM related to control ULK1"}, "[8]": {"biological_target": "T4, Serine/threonine-protein kinase tousled-like 1 (Homo sapiens)", "assay": "Inhibition of human recombinant TLK1 at 15 nM related to control ULK1"}}}
{"smiles": "O=C(N[C@@H](C1CC1)C(F)(F)F)c1cc(-c2cnn3cc(-c4ccc(F)cc4)cnc23)cs1", "values": [{"measurement": "inhibition", "setting": "[1]", "value": 56, "unit": "%"}, {"measurement": "inhibition", "setting": "[2]", "value": 0, "unit": "%"}, {"measurement": "inhibition", "setting": "[3]", "value": 17, "unit": "%"}, {"measurement": "fold change (FC)", "setting": "[4]", "value": 0.18}]}
{"smiles": "CC(C)[C@H](NC(=O)c1cc(-c2cnn3cc(-c4ccc(OCCN5CCCCC5)cc4)cnc23)cs1)C(F)(F)F", "values": [{"measurement": "inhibition", "setting": "[5]", "value": 4, "unit": "%"}, {"measurement": "inhibition", "setting": "[6]", "value": 0, "unit": "%"}, {"measurement": "fold change (FC)", "setting": "[7]", "value": 0.02}, {"measurement": "fold change (FC)", "setting": "[8]", "value": 0}]}
